ChEMBL document CHEMBL1240328, “Selective compounds define Hsp90 as a major inhibitor of apoptosis in small-cell lung cancer” (Nat Chem Biol, 2007)
The source made the active and inactive calls.

How the values were obtained:
[1] = molecular target: Heat shock protein HSP 90-beta (Homo sapiens) (UniProt P08238); test: Inhibition of HSP90-mediated antiapoptotic activity in human NCI-H510 cells assessed as increase in apoptotic cell population at 0.2 to 1 uM after 96 hrs by FACS analysis relative to control; format: cell-based
[2] = molecular target: Heat shock protein HSP 90-beta (Homo sapiens) (UniProt P08238); test: Binding affinity to HSP90 in human NCI-H526 cells after 24 hrs by fluorescence polarization assay; format: cell-based
[3] = molecular target: Heat shock protein HSP 90-beta (Homo sapiens) (UniProt P08238); test: Inhibition of HSP90-mediated proliferation of human NCI-H209 cells at 1 to 3 uM after 72 to 96 hrs by sulforhodamine B assay; format: cell-based
[4] = molecular target: Heat shock protein HSP 90-beta (Homo sapiens) (UniProt P08238); test: Inhibition of HSP90-mediated antiapoptotic activity in human NCI-H209 cells assessed as increase in apoptotic cell population at 0.2 to 1 uM after 96 hrs by FACS analysis relative to control; format: cell-based
[5] = molecular target: Heat shock protein HSP 90-beta (Homo sapiens) (UniProt P08238); test: Inhibition of HSP90-mediated antiapoptotic activity in human NCI-H187 cells assessed as increase in apoptotic cell population at 0.2 to 1 uM after 72 hrs by FACS analysis relative to control; format: cell-based
[6] = molecular target: Heat shock protein HSP 90-beta (Homo sapiens) (UniProt P08238); test: Inhibition of HSP90-mediated antiapoptotic activity in human NCI-H146 cells assessed as increase in apoptotic cell population at 0.2 to 1 uM after 96 hrs by FACS analysis relative to control; format: cell-based
[7] = molecular target: Heat shock protein HSP 90-beta (Homo sapiens) (UniProt P08238); test: Inhibition of HSP90-mediated proliferation of human NCI-H146 cells at 1 to 3 uM after 72 to 96 hrs by sulforhodamine B assay; format: cell-based
[8] = molecular target: Heat shock protein HSP 90-beta (Homo sapiens) (UniProt P08238); test: Binding affinity to HSP90 in human NCI-H187 cells after 24 hrs by fluorescence polarization assay
[9] = molecular target: Heat shock protein HSP 90-beta (Homo sapiens) (UniProt P08238); test: Inhibition of HSP90 in chemo-resistant human SKI-AC3 cells at 100 uM after 24 hrs by fluorescence polarization assay; format: cell-based
How it was run: (§1)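 Competitive fluorescence polarization in lysates of H69AR, SKI-AC3 and WBA cells, prepared in HFB buffer pH 7.3 and normalized to Hsp90. Tracer was 3 nM Cy3B-geldanamycin, with incubation for 24 h at 4 °C. EC50 was defined as 50% tracer displacement.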

[10] = molecular target: Heat shock protein HSP 90-beta (Homo sapiens) (UniProt P08238); test: Inhibition of HSP90-mediated proliferation of human SKBR3cells after 72 hrs by sulforhodamine B assay
[11] = molecular target: Heat shock protein HSP 90-beta (Homo sapiens) (UniProt P08238); test: Inhibition of HSP90-mediated proliferation of human NCI-H187 cells at 1 to 3 uM after 72 to 96 hrs by sulforhodamine B assay; format: cell-based
[12] = molecular target: Heat shock protein HSP 90-beta (Homo sapiens) (UniProt P08238); test: Inhibition of HSP90-mediated antiapoptotic activity in human NCI-H526 cells assessed as increase in apoptotic cell population at 0.2 to 1 uM after 72 hrs by FACS analysis relative to control; format: cell-based
[13] = molecular target: Heat shock protein HSP 90-beta (Homo sapiens) (UniProt P08238); test: Inhibition of HSP90-mediated proliferation of human NCI-H510 cells at 1 to 3 uM after 72 to 96 hrs by sulforhodamine B assay; format: cell-based
[14] = molecular target: Heat shock protein HSP 90-beta (Homo sapiens) (UniProt P08238); test: Inhibition of HSP90-mediated antiapoptotic activity in human NCI-N417 cells assessed as increase in apoptotic cell population at 0.2 to 1 uM after 96 hrs by FACS analysis relative to control; format: cell-based
[15] = molecular target: Heat shock protein HSP 90-beta (Homo sapiens) (UniProt P08238); test: Inhibition of HSP90-mediated antiapoptotic activity in human WBA cells assessed as induction of cell growth arrest at 10 after 96 hrs by propidium iodide staining-based flow cytometry
[16] = molecular target: Heat shock protein HSP 90-beta (Homo sapiens) (UniProt P08238); test: Inhibition of HSP90-mediated antiapoptotic activity in human H69AR cells assessed as induction of cell growth arrest at 10 after 96 hrs by propidium iodide staining-based flow cytometry
[17] = molecular target: Heat shock protein HSP 90-beta (Homo sapiens) (UniProt P08238); test: Binding affinity to HSP90 in human NCI-H209 cells after 24 hrs by fluorescence polarization assay; format: cell-based
[18] = molecular target: Heat shock protein HSP 90-beta (Homo sapiens) (UniProt P08238); test: Inhibition of HSP90-mediated antiapoptotic activity in human NCI-H69 cells assessed as increase in apoptotic cell population at 0.2 to 1 uM after 72 hrs by FACS analysis relative to control; format: cell-based
[19] = molecular target: Heat shock protein HSP 90-beta (Homo sapiens) (UniProt P08238); test: Inhibition of HSP90-mediated proliferation of human NCI-H69 cells at 1 to 3 uM after 72 to 96 hrs by sulforhodamine B assay; format: cell-based
[20] = molecular target: Heat shock protein HSP 90-beta (Homo sapiens) (UniProt P08238); test: Inhibition of HSP90-mediated proliferation of human NCI-N417 cells at 1 to 3 uM after 72 to 96 hrs by sulforhodamine B assay; format: cell-based; settings: NCI-H417
[21] = molecular target: Heat shock protein HSP 90-beta (Homo sapiens) (UniProt P08238); test: Binding affinity to HSP90 in human NCI-H146 cells after 24 hrs by fluorescence polarization assay; format: cell-based
[22] = molecular target: Heat shock protein HSP 90-beta (Homo sapiens) (UniProt P08238); test: Binding affinity to HSP90 in human SKBR3 cells after 24 hrs by fluorescence polarization assay; settings: SK-BR-3
[23] = molecular target: Heat shock protein HSP 90-beta (Homo sapiens) (UniProt P08238); test: Inhibition of HSP90 in chemo-resistant human WBA cells at 100 uM after 24 hrs by fluorescence polarization assay; format: cell-based; how it was run: as §1
[24] = molecular target: Heat shock protein HSP 90-beta (Homo sapiens) (UniProt P08238); test: Binding affinity to HSP90 in human NCI-N417 cells after 24 hrs by fluorescence polarization assay; format: cell-based; settings: NCI-H417
[25] = molecular target: Heat shock protein HSP 90-beta (Homo sapiens) (UniProt P08238); test: Inhibition of HSP90 in chemo-resistant human H69AR cells at 100 uM after 24 hrs by fluorescence polarization assay; format: cell-based; how it was run: as §1
[26] = molecular target: Heat shock protein HSP 90-beta (Homo sapiens) (UniProt P08238); test: Inhibition of HSP90-mediated proliferation of human NCI-H526 cells at 1 to 3 uM after 72 to 96 hrs by sulforhodamine B assay; format: cell-based
[27] = molecular target: Heat shock protein HSP 90-beta (Homo sapiens) (UniProt P08238); test: Binding affinity to HSP90 in human NCI-H69 cells after 24 hrs by fluorescence polarization assay
[28] = molecular target: Heat shock protein HSP 90-beta (Homo sapiens) (UniProt P08238); test: Inhibition of HSP90-mediated antiapoptotic activity in human SKI-AC3 cells assessed as induction of cell growth arrest at 10 after 96 hrs by propidium iodide staining-based flow cytometry
[29] = molecular target: Heat shock protein HSP 90-beta (Homo sapiens) (UniProt P08238); test: Binding affinity to HSP90 in human NCI-H510 cells after 24 hrs by fluorescence polarization assay; format: cell-based
[30] = molecular target: Heat shock protein HSP 90-beta (Homo sapiens) (UniProt P08238); test: Inhibition of HSP90-mediated antiapoptotic activity in human MCF7 cells assessed as induction of caspase-9 cleavage at 200 uM after 24 hrs by Western blot analysis; format: cell-based
SK-BR-3 [31] = test: Inhibition of HSP70-mediated antiapoptotic activity in human SKBR3 cells assessed as induction of caspase-3 cleavage after 24 hrs by Western blot analysis; format: cell-based
How it was run: (§2)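 SKBr3 cells were treated for 24 h. Lysates were probed by western blot for caspase-3 and PARP cleavage. Apaf-1 complexes were pulled down with Apaf-1 antibody (with control IgG) and immunoblotted.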

[32] = molecular target: Heat shock protein HSP 90-beta (Homo sapiens) (UniProt P08238); test: Inhibition of HSP90-mediated antiapoptotic activity in human MCF7 cells assessed as induction of PARP cleavage at 200 uM after 24 hrs by Western blot analysis; format: cell-based
NCI-H526 [33] = test: Inhibition of HSP70-mediated antiapoptotic activity in human NCI-H526 cells assessed as induction of caspase-3 cleavage after 24 hrs by Western blot analysis; format: cell-based
How it was run: (§3)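 NCI-H526 cells were treated for 24 h. PARP and caspase-3 cleavage were read by western blot of lysates in Tris/NaCl/NP-40 buffer. Apaf-1 complexes were immunoprecipitated with Apaf-1 antibody, using control IgG, then blotted.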

NCI-H526 [34] = test: Inhibition of HSP70-mediated antiapoptotic activity in human NCI-H526 cells assessed as release of Apaf-1 from chaperon complex after 24 hrs by Western blot analysis; format: cell-based; how it was run: as §3
[35] = molecular target: Heat shock protein HSP 90-beta (Homo sapiens) (UniProt P08238); test: Inhibition of HSP90-mediated antiapoptotic activity in human SKBR3 cells assessed as induction of PARP cleavage at 200 uM after 24 hrs by Western blot analysis; format: cell-based; settings: SK-BR-3
How it was run: (§4)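 SKBr3 breast cancer cells at 60–70% confluence treated 24 h with compound or DMSO vehicle. Lysates in 50 mM Tris pH 7.4, 150 mM NaCl, 1% NP-40, quantified by BCA. 20–100 µg resolved by SDS-PAGE, blotted to nitrocellulose and probed for cleaved caspase-3, caspase-9 and PARP, using 1:5,000 peroxidase secondary. β-actin or PI(3)K p85 served as loading control.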

SK-BR-3 [36] = test: Inhibition of HSP70-mediated antiapoptotic activity in human SKBR3 cells assessed as induction of cell growth arrest after 72 hrs by propidium iodide staining-based flow cytometry
SK-BR-3 [37] = test: Inhibition of HSP70-mediated antiapoptotic activity in human SKBR3 cells assessed as increase in caspase-3 activity after 24 hrs by Western blot analysis; format: cell-based
NCI-H526 [38] = test: Inhibition of HSP70-mediated antiapoptotic activity in human NCI-H526 cells assessed as induction of PARP cleavage after 24 hrs by Western blot analysis; format: cell-based; how it was run: as §3
SK-BR-3 [39] = test: Inhibition of HSP70-mediated antiapoptotic activity in human SKBR3 cells assessed as induction of PARP cleavage after 24 hrs by Western blot analysis; format: cell-based; how it was run: as §2
[40] = molecular target: Heat shock protein HSP 90-beta (Homo sapiens) (UniProt P08238); test: Inhibition of HSP90-mediated antiapoptotic activity in human MCF7 cells assessed as induction of caspase-3 cleavage at 200 uM after 24 hrs by Western blot analysis; format: cell-based
[41] = molecular target: Heat shock protein HSP 90-beta (Homo sapiens) (UniProt P08238); test: Inhibition of HSP90-mediated antiapoptotic activity in human SKBR3 cells assessed as induction of caspase-3 cleavage at 200 uM after 24 hrs by Western blot analysis; format: cell-based; settings: SK-BR-3; how it was run: as §4
[42] = molecular target: Heat shock protein HSP 90-beta (Homo sapiens) (UniProt P08238); test: Inhibition of HSP90-mediated antiapoptotic activity in human SKBR3 cells assessed as induction of caspase-9 cleavage at 200 uM after 24 hrs by Western blot analysis; format: cell-based; settings: SK-BR-3; how it was run: as §4

Heat shock protein HSP 90-beta (Homo sapiens), sequence (P08238 whole entry): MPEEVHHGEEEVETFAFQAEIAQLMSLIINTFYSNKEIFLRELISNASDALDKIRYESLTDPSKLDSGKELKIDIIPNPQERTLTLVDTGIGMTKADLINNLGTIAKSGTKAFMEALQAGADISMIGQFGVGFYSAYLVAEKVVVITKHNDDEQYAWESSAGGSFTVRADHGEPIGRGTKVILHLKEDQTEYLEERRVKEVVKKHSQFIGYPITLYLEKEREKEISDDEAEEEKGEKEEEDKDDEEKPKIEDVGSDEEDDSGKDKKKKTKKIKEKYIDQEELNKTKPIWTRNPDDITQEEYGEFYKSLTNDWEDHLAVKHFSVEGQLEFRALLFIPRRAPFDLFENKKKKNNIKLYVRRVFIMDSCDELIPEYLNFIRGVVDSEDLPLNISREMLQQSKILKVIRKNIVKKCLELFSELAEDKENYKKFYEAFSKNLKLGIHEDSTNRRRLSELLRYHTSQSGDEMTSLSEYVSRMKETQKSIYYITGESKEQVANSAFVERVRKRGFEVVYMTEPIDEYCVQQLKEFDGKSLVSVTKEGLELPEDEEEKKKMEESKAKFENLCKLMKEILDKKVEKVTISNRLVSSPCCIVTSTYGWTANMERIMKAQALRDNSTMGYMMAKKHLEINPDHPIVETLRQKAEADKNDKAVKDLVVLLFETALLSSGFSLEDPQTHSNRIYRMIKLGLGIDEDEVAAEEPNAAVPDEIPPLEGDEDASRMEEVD

C#CCCCn1c(Sc2cc3c(cc2Br)OCO3)nc2c(N)ncnc21
active: Activity [2] | Activity [8] | inhibition [9] | inhibition [10] | Activity [15] | Activity [16] | Activity [17] | Activity [21] | Activity [22] | inhibition [23] | Activity [24] | inhibition [25] | Activity [27] | Activity [28] | Activity [29]
2: fold change (FC) [1] | fold change (FC) [4] | fold change (FC) [5] | fold change (FC) [6] | fold change (FC) [12] | fold change (FC) [14] | fold change (FC) [18]
50%: inhibition [3] | inhibition [7] | inhibition [11] | inhibition [13] | inhibition [19] | inhibition [20] | inhibition [26]

O=c1c(O)c(-c2ccc(O)c(O)c2)oc2cc(O)cc(O)c12
inactive: Activity [30] | Activity [32] | inhibition (NCI-H526 [33]) | inhibition (NCI-H526 [34]) | Activity [35] | inhibition (NCI-H526 [38]) | Activity [40] | Activity [41] | Activity [42]
active: inhibition (SK-BR-3 [31]) | inhibition (SK-BR-3 [36]) | inhibition (SK-BR-3 [37]) | inhibition (SK-BR-3 [39])
